The results in this text go back to ChEMBL document CHEMBL3232932, “UPLC-MS-ELSD-PDA as a powerful dereplication tool to facilitate compound identification from small-molecule natural product libraries” (J Nat Prod, 2014).

The nature of series [1]: Retention time of the compound by ELSD chromatography. The class given is physicochemical. In outline: (§1)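 Waters Acquity UPLC with ELSD, PDA and single-quadrupole ESI-MS (positive and negative modes). Fractions from automated fractionation of plant extracts were run on a BEH C18 column (2.1 × 50 mm, 1.7 μm) at 1.0 mL/min. Mobile phase was H2O with 0.1% HCOOH against CH3CN or MeOH, with a 3.0 min total run. The gradient differed by run.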

Series [2] in a line: Retention time of the compound by PDA chromatography. The series is classed as physicochemical. In outline:
as §1

The nature of series [3]: Antiproliferative activity against mouse ependymoma cells harboring EPHB2 after 96 hrs by Cell-Titer Glo assay. The class given is functional, cell-based. In outline:
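Cells seeded in neurobasal medium in 384-well plates. Compounds were pin-transferred 24 h later, and DMSO and cycloheximide controls were included on each plate. Dose-response was run as a dilution series in triplicate. After 96 h incubation, cell number was read by CellTiter-Glo luminescence. Data were log10-transformed and percent inhibition calculated, and EC50 was derived.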

Where only a bound is given, the exact number is not on record here.

Turning to `COc1cc(O)c2c(c1)OC(c1ccc(O)c(O)c1)CC2=O` (centres undefined), the Retention_time was determined as 1.02 min in series [1] and 0.98 min in series [2].
In the same order, the values of `CC1=c2cc3c(cc2C(=O)OC1(C)C)=C(C)C(C)(C)OC3=O` are 0.9 min and 0.92 min.
Compound `COc1cc(C[C@H]2C(=O)OC[C@@H]2Cc2ccc3c(c2)OCO3)cc(OC)c1OC` came in with a Retention_time in series [1] of 1.2 min.
`C=C1CC[C@@H]2[C@](C)(CCC[C@]2(C)C(=O)O)[C@H]1CCC(C)(O)C(O)CO` (mixture of isomers) registered a Retention_time in series [1] of 0.92 min. Moreover, the half-maximal effective concentration (EC50) (as a rule, the concentration giving half of the maximal effect) in series [3] is greater than 100 µg/mL.
Regarding `COc1cc([C@@H]2c3cc4c(cc3C[C@H]3COC(=O)[C@@H]32)OCO4)cc(OC)c1OC` [DESOXYPODOPHYLLOTOXIN], the Retention_time in series [1] is reported as 1.18 min; in series [2] it was 1.15 min. Also, a half-maximal response in series [3] (EC50) required 1.93 nM.
As to `COc1ccc([C@@H]2CC(=O)c3c(O)cc(O)cc3O2)cc1O` [HESPERETIN], the Retention_time in series [1] is listed as 0.91 min; in series [2], 0.87 min.
Consider `COc1cc([C@@H]2CC(=O)c3c(O)cc(O)cc3O2)ccc1O` [HOMOERIODICTYOL], for which the figures for the Retention_time in series [1] and in series [2] were 0.89 min and 0.85 min, respectively.
